In ChEMBL document CHEMBL1128719, “The synthesis, structure-activity, and structure-side effect relationships of a series of 8-alkoxy- and 5-amino-8-alkoxyquinolone antibacterial agents” (J Med Chem, 1995):
Values after ≈ are worked out from the molar mass of the structure shown.

Columns and labels:
Streptococcus pneumoniae = experiment: In vitro antibacterial activity was tested for Streptococcus pneumoniae SV-1; type: functional
Outline: (§1)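 Microtitration (microdilution) MIC determination in μg/mL against a panel of Gram-positive, Gram-negative and anaerobic organisms. Values come from duplicate or triplicate experiments and are stated accurate to ±50%.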

Clostridium perfringens = experiment: In vitro antibacterial activity against Clostridium perfringens CP 3-1; type: functional
Clostridioides difficile = experiment: In vitro antibacterial activity was tested for Clostridium diff CD1-1; type: functional
Escherichia coli [1] = experiment: In vitro antibacterial activity was tested for Escherichia coli H560; type: functional; outline: as §1
Enterococcus faecalis = experiment: In vitro antibacterial activity was tested for Streptococcus faecalis MGH-2; type: functional; outline: as §1
Klebsiella pneumoniae = experiment: In vitro antibacterial activity was tested for Klebsiella pneumoniae MGH-2; type: functional; outline: as §1
Cutibacterium acnes = experiment: In vitro antibacterial activity was tested for Propion acnes PA5-1; type: functional; outline: as §1
Providencia rettgeri = experiment: In vitro antibacterial activity was tested for Providencia rettgeri H1771; type: functional; outline: as §1
Staphylococcus aureus [2] = experiment: In vitro antibacterial activity was tested for Staphylococcus aureus H228; type: functional; outline: as §1
Escherichia coli [3] = experiment: In vitro antibacterial activity was tested for Escherichia coli Vogel; type: functional; outline: as §1
Bacteroides fragilis = experiment: In vitro antibacterial activity against Bacteroides fragilis BFA; type: functional; outline: as §1
Enterobacter cloacae = experiment: In vitro antibacterial activity was tested for Enterobacter cloacae HA2646; type: functional
Streptococcus pyogenes = experiment: In vitro antibacterial activity was tested for Streptococcus pyogenes C203; type: functional; outline: as §1
Staphylococcus aureus [4] = experiment: In vitro antibacterial activity was tested for Staphylococcus aureus UC-76; type: functional; outline: as §1
Pseudomonas aeruginosa = experiment: In vitro antibacterial activity was tested for Pseudomonas aeruginosa UI-18; type: functional; outline: as §1
[5] = tested on: Peptoniphilus asaccharolyticus; experiment: In vitro antibacterial activity was tested for Pepto asac PA 3-1; type: functional; outline: as §1
V79 = experiment: Clonogenic cytotoxicity against Chinese hamster V-79 cells; type: functional, cell-based; settings: Cricetulus griseus

SMILES	MIC (Streptococcus pneumoniae) [µg/mL]	MIC (Clostridium perfringens) [µg/mL]	MIC (Clostridioides difficile) [µg/mL]	MIC (Escherichia coli [1]) [µg/mL]	MIC (Enterococcus faecalis) [µg/mL]	MIC (Klebsiella pneumoniae) [µg/mL]	MIC (Cutibacterium acnes) [µg/mL]	MIC (Providencia rettgeri) [µg/mL]	MIC (Staphylococcus aureus [2]) [µg/mL]	MIC (Escherichia coli [3]) [µg/mL]	MIC (Bacteroides fragilis) [µg/mL]	MIC (Enterobacter cloacae) [µg/mL]	MIC (Streptococcus pyogenes) [µg/mL]	MIC (Staphylococcus aureus [4]) [µg/mL]	MIC (Pseudomonas aeruginosa) [µg/mL]	MIC [5] [µg/mL]	IC50 (V79) [µg/mL]
COc1c(N2CCC(CN)C2)c(F)cc2c(=O)c(C(=O)O)cn(C3CC3)c12 (centres undefined)	0.003 (≈ 0.00799 µM)	0.1 (≈ 0.266 µM)	0.2 (≈ 0.533 µM)	0.025 (≈ 0.0666 µM)	0.013 (≈ 0.0346 µM)	0.1 (≈ 0.266 µM)	0.2 (≈ 0.533 µM)	0.1 (≈ 0.266 µM)	0.025 (≈ 0.0666 µM)	0.05 (≈ 0.133 µM)	0.2 (≈ 0.533 µM)	0.05 (≈ 0.133 µM)	0.003 (≈ 0.00799 µM)	0.003 (≈ 0.00799 µM)	0.8 (≈ 2.13 µM)	0.2 (≈ 0.533 µM)	
COc1c(N2CC[C@H](N)C2)c(F)c(N)c2c(=O)c(C(=O)O)cn(C3CC3)c12	0.025 (≈ 0.0664 µM)	0.8 (≈ 2.13 µM)	3.1 (≈ 8.24 µM)	0.05 (≈ 0.133 µM)	0.1 (≈ 0.266 µM)	0.1 (≈ 0.266 µM)	1.6 (≈ 4.25 µM)	0.2 (≈ 0.531 µM)	0.025 (≈ 0.0664 µM)	0.05 (≈ 0.133 µM)	1.6 (≈ 4.25 µM)	0.05 (≈ 0.133 µM)	0.05 (≈ 0.133 µM)	0.013 (≈ 0.0345 µM)	0.8 (≈ 2.13 µM)	1.6 (≈ 4.25 µM)	
CCOc1c(N2CCNC(C)C2)c(F)cc2c(=O)c(C(=O)O)cn(C3CC3)c12 (centres undefined)	0.05 (≈ 0.128 µM)	0.8 (≈ 2.05 µM)	6.3 (≈ 16.2 µM)	0.05 (≈ 0.128 µM)	0.2 (≈ 0.514 µM)	0.2 (≈ 0.514 µM)	3.1 (≈ 7.96 µM)	0.4 (≈ 1.03 µM)	0.2 (≈ 0.514 µM)	0.1 (≈ 0.257 µM)	3.1 (≈ 7.96 µM)	0.1 (≈ 0.257 µM)	0.2 (≈ 0.514 µM)	0.05 (≈ 0.128 µM)	3.1 (≈ 7.96 µM)	1.6 (≈ 4.11 µM)	
CCOc1c(N2CCCC(N)C2)c(F)cc2c(=O)c(C(=O)O)cn(C3CC3)c12 (centres undefined)	0.2 (≈ 0.514 µM)			0.2 (≈ 0.514 µM)	0.2 (≈ 0.514 µM)	0.4 (≈ 1.03 µM)		0.8 (≈ 2.05 µM)	0.1 (≈ 0.257 µM)	0.2 (≈ 0.514 µM)		0.4 (≈ 1.03 µM)	0.2 (≈ 0.514 µM)	0.025 (≈ 0.0642 µM)	3.1 (≈ 7.96 µM)		210 (≈ 539 µM)
COc1c(N2CCCC(N)C2)c(F)cc2c(=O)c(C(=O)O)cn(C3CC3)c12 (centres undefined)	0.013 (≈ 0.0346 µM)	0.4 (≈ 1.07 µM)	0.8 (≈ 2.13 µM)	0.05 (≈ 0.133 µM)	0.025 (≈ 0.0666 µM)	0.2 (≈ 0.533 µM)	0.2 (≈ 0.533 µM)	0.4 (≈ 1.07 µM)	0.05 (≈ 0.133 µM)	0.1 (≈ 0.266 µM)	0.4 (≈ 1.07 µM)	0.1 (≈ 0.266 µM)	0.013 (≈ 0.0346 µM)	0.006 (≈ 0.016 µM)	1.6 (≈ 4.26 µM)	0.8 (≈ 2.13 µM)	
COc1c(N2CCN(C)CC2)c(F)cc2c(=O)c(C(=O)O)cn(C3CC3)c12	0.1 (≈ 0.266 µM)	0.2 (≈ 0.533 µM)	0.8 (≈ 2.13 µM)	0.1 (≈ 0.266 µM)	0.2 (≈ 0.533 µM)	0.2 (≈ 0.533 µM)	0.4 (≈ 1.07 µM)	0.4 (≈ 1.07 µM)	0.1 (≈ 0.266 µM)	0.1 (≈ 0.266 µM)	0.2 (≈ 0.533 µM)	0.1 (≈ 0.266 µM)	0.1 (≈ 0.266 µM)	0.05 (≈ 0.133 µM)	0.8 (≈ 2.13 µM)	1.6 (≈ 4.26 µM)	
Nc1c(F)c(N2CCCC(N)C2)c(F)c2c1c(=O)c(C(=O)O)cn2C1CC1 (centres undefined)																	19 (≈ 50.2 µM)
NC1CCCN(c2nc3c(cc2F)c(=O)c(C(=O)O)cn3C2CC2)C1 (centres undefined)		0.8 (≈ 2.31 µM)	> 25				6.3 (≈ 18.2 µM)				25 (≈ 72.2 µM)					6.3 (≈ 18.2 µM)	
CCOc1c(N2CCC(C)(CN)C2)c(F)c(N)c2c(=O)c(C(=O)O)cn(C3CC3)c12 (centres undefined)	0.05 (≈ 0.119 µM)	0.4 (≈ 0.956 µM)	6.3 (≈ 15.1 µM)	0.1 (≈ 0.239 µM)	0.1 (≈ 0.239 µM)	0.8 (≈ 1.91 µM)	3.1 (≈ 7.41 µM)	1.6 (≈ 3.82 µM)	0.1 (≈ 0.239 µM)	0.2 (≈ 0.478 µM)	3.1 (≈ 7.41 µM)	0.4 (≈ 0.956 µM)	0.1 (≈ 0.239 µM)	0.025 (≈ 0.0597 µM)	3.1 (≈ 7.41 µM)	0.8 (≈ 1.91 µM)	
